Laboratory results published in ChEMBL document CHEMBL4689842, “EUbOPEN Chemogenomics Library wave 1” (2021).

Tests used:
Assay type in all cases: toxicity, cell-based
HEK-293T = experiment: Incucyte cell viability with HEK293T; conditions: human, 10 µM, compound concentration 10 uM; further: filed as whole numbers so only -1 and 0 and 1 occur
U2OS [1] = experiment: Multiplex assay against U2OS; conditions: human
Outline: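 On a CQ1 microscope at 37°C and 5% CO2, live cells were imaged after compound addition. They had been stained at seeding with Hoechst33342, BioTracker Green Microtubule Cytoskeleton Dye, MitoTracker Red and Annexin V Alexa Fluor 680. CellPathfinder machine-learning gating assigned cells to Hoechst high-intensity objects or normal cells, normal cells to healthy, pyknosed or fragmented nuclei, and pyknosed cells to mitotic or apoptotic. Tubulin, mitochondrial-mass and membrane-permeability phenotypes are per cents of healthy-nucleus cells.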

Fibroblast = experiment: Incucyte cell viability with human fibroblast; conditions: 10 µM, compound concentration 10 uM; further: filed as whole numbers so only -1 and 0 and 1 occur
U2OS [2] = experiment: Incucyte cell viability with U2OS; conditions: human, 10 µM, compound concentration 10 uM; further: filed as whole numbers so only -1 and 0 and 1 occur
[3] = 0 h, replicate number 1, timepoint 0 hours
[4] = 0 h, replicate number 2, timepoint 0 hours
[5] = 6 h, replicate number 1, timepoint 6 hours
[6] = 12 h, replicate number 1, timepoint 12 hours
[7] = 18 h, replicate number 1, timepoint 18 hours
[8] = 24 h, replicate number 1, timepoint 24 hours
[9] = 12 h, 1 µM, compound concentration 1 uM, replicate 1
[10] = 12 h, 1 µM, compound concentration 1 uM, replicate 2
[11] = 12 h, 10 µM, compound concentration 10 uM, replicate 1
[12] = 12 h, 10 µM, compound concentration 10 uM, replicate 2
[13] = 24 h, 1 µM, compound concentration 1 uM, replicate 1
[14] = 24 h, 1 µM, compound concentration 1 uM, replicate 2
[15] = 24 h, 10 µM, compound concentration 10 uM, replicate 1
[16] = 24 h, 10 µM, compound concentration 10 uM, replicate 2
[17] = 48 h, 1 µM, compound concentration 1 uM, replicate 1
[18] = 48 h, 1 µM, compound concentration 1 uM, replicate 2
[19] = 48 h, 10 µM, compound concentration 10 uM, replicate 1
[20] = 48 h, 10 µM, compound concentration 10 uM, replicate 2
[21] = 12 h, replicate number 2, timepoint 12 hours

C=CC(=O)Nc1cc(-n2c(=O)ccc3cnc4ccc(-c5ccc(NS(C)(=O)=O)cc5)cc4c32)ccc1C
Growth Rate (HEK-293T; [3]): 0 | Growth Rate (HEK-293T; [4]): 1 | Growth Rate (HEK-293T; [5]): 0 | Growth Rate (HEK-293T; [6]): 0 | Growth Rate (HEK-293T; [7]): 0 | Growth Rate (HEK-293T; [8]): 0 | Population Apoptotic (%) (U2OS [1]; [9]): 35% | Population Fragmented Nuclei (%) (U2OS [1]; [9]): 6% | Population Healthy Nuclei (%) (U2OS [1]; [9]): 80% | Population Hoechst High Intensity Objects (%) (U2OS [1]; [9]): 3% | Population Membrane Permeable-Phenotype (%) (U2OS [1]; [9]): 7% | Population Mitochondria Different-Phenotype (%) (U2OS [1]; [9]): 4% | Population Mitotic Cells (%) (U2OS [1]; [9]): 65% | Population Normal (%) (U2OS [1]; [9]): 96% | Population Pyknosed Nuclei (%) (U2OS [1]; [9]): 12% | Population Tubulin-Different-Phenotype (%) (U2OS [1]; [9]): 6% | Total Cell Count (U2OS [1]; [9]): 164 | Population Apoptotic (%) (U2OS [1]; [10]): 33% | Population Fragmented Nuclei (%) (U2OS [1]; [10]): 10% | Population Healthy Nuclei (%) (U2OS [1]; [10]): 77% | Population Hoechst High Intensity Objects (%) (U2OS [1]; [10]): 7% | Population Membrane Permeable-Phenotype (%) (U2OS [1]; [10]): 0% | Population Mitochondria Different-Phenotype (%) (U2OS [1]; [10]): 10% | Population Mitotic Cells (%) (U2OS [1]; [10]): 66% | Population Normal (%) (U2OS [1]; [10]): 92% | Population Tubulin-Different-Phenotype (%) (U2OS [1]; [10]): 10% | Total Cell Count (U2OS [1]; [10]): 53 | Population Apoptotic (%) (U2OS [1]; [11]): 30% | Population Fragmented Nuclei (%) (U2OS [1]; [11]): 19% | Population Healthy Nuclei (%) (U2OS [1]; [11]): 66% | Population Hoechst High Intensity Objects (%) (U2OS [1]; [11]): 7% | Population Membrane Permeable-Phenotype (%) (U2OS [1]; [11]): 10% | Population Mitochondria Different-Phenotype (%) (U2OS [1]; [11]): 26% | Population Mitotic Cells (%) (U2OS [1]; [11]): 69% | Population Normal (%) (U2OS [1]; [11]): 92% | Population Pyknosed Nuclei (%) (U2OS [1]; [11]): 14% | Population Tubulin-Different-Phenotype (%) (U2OS [1]; [11]): 29% | Total Cell Count (U2OS [1]; [11]): 173 | Population Apoptotic (%) (U2OS [1]; [12]): 76% | Population Fragmented Nuclei (%) (U2OS [1]; [12]): 8% | Population Healthy Nuclei (%) (U2OS [1]; [12]): 54% | Population Hoechst High Intensity Objects (%) (U2OS [1]; [12]): 9% | Population Membrane Permeable-Phenotype (%) (U2OS [1]; [12]): 12% | Population Mitochondria Different-Phenotype (%) (U2OS [1]; [12]): 56% | Population Mitotic Cells (%) (U2OS [1]; [12]): 23% | Population Normal (%) (U2OS [1]; [12]): 90% | Population Pyknosed Nuclei (%) (U2OS [1]; [12]): 36% | Population Tubulin-Different-Phenotype (%) (U2OS [1]; [12]): 52% | Total Cell Count (U2OS [1]; [12]): 51 | Population Apoptotic (%) (U2OS [1]; [13]): 28% | Population Fragmented Nuclei (%) (U2OS [1]; [13]): 6% | Population Healthy Nuclei (%) (U2OS [1]; [13]): 86% | Population Hoechst High Intensity Objects (%) (U2OS [1]; [13]): 4% | Population Membrane Permeable-Phenotype (%) (U2OS [1]; [13]): 4% | Population Mitochondria Different-Phenotype (%) (U2OS [1]; [13]): 8% | Population Mitotic Cells (%) (U2OS [1]; [13]): 71% | Population Normal (%) (U2OS [1]; [13]): 95% | Population Pyknosed Nuclei (%) (U2OS [1]; [13]): 6% | Population Tubulin-Different-Phenotype (%) (U2OS [1]; [13]): 12% | Total Cell Count (U2OS [1]; [13]): 216 | Population Apoptotic (%) (U2OS [1]; [14]): 55% | Population Fragmented Nuclei (%) (U2OS [1]; [14]): 11% | Population Healthy Nuclei (%) (U2OS [1]; [14]): 76% | Population Hoechst High Intensity Objects (%) (U2OS [1]; [14]): 2% | Population Membrane Permeable-Phenotype (%) (U2OS [1]; [14]): 3% | Population Mitochondria Different-Phenotype (%) (U2OS [1]; [14]): 15% | Population Mitotic Cells (%) (U2OS [1]; [14]): 44% | Population Normal (%) (U2OS [1]; [14]): 97% | Population Pyknosed Nuclei (%) (U2OS [1]; [14]): 11% | Population Tubulin-Different-Phenotype (%) (U2OS [1]; [14]): 22% | Total Cell Count (U2OS [1]; [14]): 79 | Population Apoptotic (%) (U2OS [1]; [15]): 53% | Population Fragmented Nuclei (%) (U2OS [1]; [15]): 17% | Population Healthy Nuclei (%) (U2OS [1]; [15]): 69% | Population Hoechst High Intensity Objects (%) (U2OS [1]; [15]): 3% | Population Membrane Permeable-Phenotype (%) (U2OS [1]; [15]): 8% | Population Mitochondria Different-Phenotype (%) (U2OS [1]; [15]): 17% | Population Mitotic Cells (%) (U2OS [1]; [15]): 46% | Population Normal (%) (U2OS [1]; [15]): 96% | Population Pyknosed Nuclei (%) (U2OS [1]; [15]): 13% | Population Tubulin-Different-Phenotype (%) (U2OS [1]; [15]): 15% | Total Cell Count (U2OS [1]; [15]): 202 | Population Apoptotic (%) (U2OS [1]; [16]): 84% | Population Fragmented Nuclei (%) (U2OS [1]; [16]): 21% | Population Healthy Nuclei (%) (U2OS [1]; [16]): 32% | Population Hoechst High Intensity Objects (%) (U2OS [1]; [16]): 5% | Population Membrane Permeable-Phenotype (%) (U2OS [1]; [16]): 22% | Population Mitochondria Different-Phenotype (%) (U2OS [1]; [16]): 50% | Population Mitotic Cells (%) (U2OS [1]; [16]): 15% | Population Normal (%) (U2OS [1]; [16]): 94% | Population Pyknosed Nuclei (%) (U2OS [1]; [16]): 46% | Population Tubulin-Different-Phenotype (%) (U2OS [1]; [16]): 33% | Total Cell Count (U2OS [1]; [16]): 59 | Population Apoptotic (%) (U2OS [1]; [17]): 25% | Population Fragmented Nuclei (%) (U2OS [1]; [17]): 5% | Population Healthy Nuclei (%) (U2OS [1]; [17]): 87% | Population Hoechst High Intensity Objects (%) (U2OS [1]; [17]): 2% | Population Membrane Permeable-Phenotype (%) (U2OS [1]; [17]): 1% | Population Mitochondria Different-Phenotype (%) (U2OS [1]; [17]): 14% | Population Mitotic Cells (%) (U2OS [1]; [17]): 74% | Population Normal (%) (U2OS [1]; [17]): 97% | Population Pyknosed Nuclei (%) (U2OS [1]; [17]): 7% | Population Tubulin-Different-Phenotype (%) (U2OS [1]; [17]): 14% | Total Cell Count (U2OS [1]; [17]): 360 | Population Apoptotic (%) (U2OS [1]; [18]): 9% | Population Fragmented Nuclei (%) (U2OS [1]; [18]): 9% | Population Healthy Nuclei (%) (U2OS [1]; [18]): 81% | Population Hoechst High Intensity Objects (%) (U2OS [1]; [18]): 3% | Population Membrane Permeable-Phenotype (%) (U2OS [1]; [18]): 0% | Population Mitochondria Different-Phenotype (%) (U2OS [1]; [18]): 12% | Population Mitotic Cells (%) (U2OS [1]; [18]): 90% | Population Normal (%) (U2OS [1]; [18]): 96% | Population Pyknosed Nuclei (%) (U2OS [1]; [18]): 9% | Population Tubulin-Different-Phenotype (%) (U2OS [1]; [18]): 20% | Total Cell Count (U2OS [1]; [18]): 115 | Population Apoptotic (%) (U2OS [1]; [19]): 77% | Population Fragmented Nuclei (%) (U2OS [1]; [19]): 15% | Population Healthy Nuclei (%) (U2OS [1]; [19]): 72% | Population Hoechst High Intensity Objects (%) (U2OS [1]; [19]): 4% | Population Membrane Permeable-Phenotype (%) (U2OS [1]; [19]): 10% | Population Mitochondria Different-Phenotype (%) (U2OS [1]; [19]): 19% | Population Mitotic Cells (%) (U2OS [1]; [19]): 22% | Population Normal (%) (U2OS [1]; [19]): 95% | Population Pyknosed Nuclei (%) (U2OS [1]; [19]): 12% | Population Tubulin-Different-Phenotype (%) (U2OS [1]; [19]): 9% | Total Cell Count (U2OS [1]; [19]): 257 | Population Apoptotic (%) (U2OS [1]; [20]): 95% | Population Fragmented Nuclei (%) (U2OS [1]; [20]): 19% | Population Healthy Nuclei (%) (U2OS [1]; [20]): 35% | Population Hoechst High Intensity Objects (%) (U2OS [1]; [20]): 5% | Population Membrane Permeable-Phenotype (%) (U2OS [1]; [20]): 22% | Population Mitochondria Different-Phenotype (%) (U2OS [1]; [20]): 33% | Population Mitotic Cells (%) (U2OS [1]; [20]): 4% | Population Normal (%) (U2OS [1]; [20]): 94% | Population Pyknosed Nuclei (%) (U2OS [1]; [20]): 45% | Population Tubulin-Different-Phenotype (%) (U2OS [1]; [20]): 33% | Total Cell Count (U2OS [1]; [20]): 54 | Growth Rate (Fibroblast; [3]): 0 | Growth Rate (Fibroblast; [5]): 1 | Growth Rate (Fibroblast; 6 h, replicate number 2, timepoint 6 hours): 0 | Growth Rate (Fibroblast; [6]): 1 | Growth Rate (Fibroblast; [21]): 0 | Growth Rate (Fibroblast; [7]): 1 | Growth Rate (Fibroblast; 18 h, replicate number 2, timepoint 18 hours): 0 | Growth Rate (Fibroblast; [8]): 1 | Growth Rate (Fibroblast; 24 h, replicate number 2, timepoint 24 hours): 0 | Growth Rate (U2OS [2]; [3]): 0 | Growth Rate (U2OS [2]; [4]): 1 | Growth Rate (U2OS [2]; [5]): 1 | Growth Rate (U2OS [2]; [6]): 1 | Growth Rate (U2OS [2]; [21]): 0 | Growth Rate (U2OS [2]; [7]): 0 | Growth Rate (U2OS [2]; [8]): 0
